# High-throughput results from PubChem.
# T cruzi intra = intracellular Trypanosoma cruzi inhibition; intracellular Trypanosoma cruzi in host cells, plate reader; activity score (inhibition), % at 5.01 µM; 4.9% of 22,000 active; AID 651903; in the data active = activity score above about 55%;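 also: parasites and compound incubated about four days before reading; 0% = median of neutral control wells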
# YB-1 expr inh = YB-1 expression inhibition; delta delta Cp (YB-1 minus CDIP) (concentration not given with the values); AID 434959; 0.37% of 30,000 active; U2OS, qRT-PCR YB-1 vs CDIP delta delta Cp, 16 h; hits give high values; zero = DMSO, each unit about twofold;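 active = delta delta Cp rounded down to an integer at or above 3, about 3 SD of DMSO wells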;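 also: higher means less YB-1 transcript or more CDIP transcript relative to DMSO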
# INS-1E rescue = rescue of cytokine-induced death in INS-1E beta cells | AID 488910 | 0.1% of 20,000 active | INS-1E cytokine-induced death, ATP luminescence, 48 h; normalised: neutral wells 0, positive control 100 | protection from cytokine-induced ATP loss, % at 10 µM;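 active = mean replicate protection from cytokine-induced ATP loss at least 50% and at least 75% of replicates each reaching 50%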
#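 Assay system: INS-1E rat insulinoma cells. Amount: 8000 cells per well. Medium: phenol-red-free RPMI with 5% fetal bovine serum. Reagent: IL-1β, TNF-α and IFN-γ cytokine mix. Doses: one compound concentration, pin transfer. Schedule: 48 h co-treatment, 10 min post-lysis read. Detection: CellTiter-Glo luminescence measuring cellular ATP.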
# Active calls of the source: *; x = no result given. This is one part of a sample in which hits are shown more often than they occur.
SMILES,T cruzi intra,YB-1 expr inh,INS-1E rescue
CC(=O)Nc1ccc2oc3ccccc3c2c1,x,0.098,x
C[C@H](CO)N1C[C@H](C)[C@H](CN(C)CC2CCCCC2)Oc2ccc(NC(=O)Nc3ccc(C(F)(F)F)cc3)cc2C1=O,62*,-0.14,-45
C[C@@H]1CN([C@H](C)CO)C(=O)Cc2cc(N(C)C)ccc2O[C@@H]1CN(C)Cc1ccc(Oc2ccccc2)cc1,40,-0.17,-51
CC1OC(OCC2OC(OCC3(C)C(O)CCC4(C)C3CCC3(C)C4CCC4C5=CC(C)(C)CCC5(C(=O)O)CCC43C)C(O)C(O)C2O)C(O)C(O)C1O (stereo unspecified),x,1.3,x
FC(F)(F)c1nc2ccc(Cl)cc2[nH]1,x,-0.03,x
C[C@@H]1CN([C@H](C)CO)C(=O)Cc2cc(NC(=O)Cc3cn(C)c4ccccc34)ccc2O[C@@H]1CN(C)S(=O)(=O)c1ccc(Cl)cc1,67*,0.095,3
C[C@H]1CN([C@@H](C)CO)C(=O)c2cc(NC(=O)Nc3ccc(F)cc3)ccc2O[C@H]1CN(C)Cc1ccc(C(=O)Nc2ccccc2N)cc1,51,-0.035,-4
O=C(c1cc2nc(-c3ccco3)cc(C(F)(F)F)n2n1)N(Cc1ccccc1)Cc1ccccc1,x,0.2,x
C[C@H]1CN([C@@H](C)CO)C(=O)Cc2cc(NC(=O)Cc3cn(C)c4ccccc34)ccc2O[C@@H]1CN(C)Cc1ccc(-c2ccccc2)cc1,74*,0.0094,-25
COc1ccc2c(c1OC)C(=O)N1c3ccccc3N=C(c3ccc(Br)cc3)CC21 (stereo unspecified),x,9.6*,x
C[C@@H]1CN([C@@H](C)CO)C(=O)c2cccc(NS(=O)(=O)c3ccc(Cl)cc3)c2O[C@H]1CN(C)Cc1ccc(C(=O)Nc2ccccc2N)cc1,56*,-0.32,-1
CC(C)NC(=O)Nc1cccc2c1O[C@H](CN(C)Cc1ccc(C(=O)Nc3ccccc3N)cc1)[C@H](C)CN([C@@H](C)CO)C2=O,52,-0.0081,28
COc1ccc(S(=O)(=O)N(C)C[C@H]2Oc3ccc(NC(=O)Nc4ccc(C(F)(F)F)cc4)cc3CC(=O)N([C@@H](C)CO)C[C@@H]2C)cc1,2,-0.48,6
C[C@@H]1CCCCO[C@@H](CN(C)Cc2ccccc2)[C@@H](C)CN([C@H](C)CO)C(=O)c2cc(NC(=O)Cc3ccccc3)ccc2O1,-11,-0.12,-5
O=C(Nc1ccccc1Cl)c1cc2ccccc2cc1O,x,-0.35,x
COc1ccc(NC(=O)Nc2cccc3c2O[C@H](CN(C)Cc2ccc(C(=O)Nc4ccccc4N)cc2)[C@@H](C)CN([C@H](C)CO)C3=O)cc1,37,-0.68,9
C[C@H](CO)N1C[C@H](C)[C@H](CN(C)Cc2ccccc2)Oc2ccc(NC(=O)Nc3ccc(F)cc3)cc2CC1=O,-40,-0.016,-9
C[C@H](CO)N1C[C@H](C)[C@H](CN(C)S(=O)(=O)c2cccc(F)c2)Oc2ncc(C#Cc3ccc(C(F)(F)F)cc3)cc2C1=O,85*,0.11,x
CCCc1nc2c(o1)N(C(=O)OCC)C(N)=C(C#N)C21CCNCC1,x,-0.15,x
C[C@@H]1CN([C@H](C)CO)C(=O)Cc2cc(NC(=O)C3CC3)ccc2O[C@H]1CN(C)Cc1ccc(-c2ccccc2)cc1,15,-0.31,-5
CC(=O)OC(C[C@@]1(C)[C@H](C)[C@H](OC(C)=O)C[C@@]23COC(=O)C2=CCC[C@@H]31)c1ccoc1 (stereo partly specified),x,0.14,x
C[C@@H]1CN([C@H](C)CO)C(=O)c2cc(NC(=O)Nc3ccc4c(c3)OCO4)ccc2O[C@H]1CN(C)Cc1ccc(Oc2ccccc2)cc1,-6,-0.092,x
C[C@H]1CN([C@@H](C)CO)C(=O)Cc2cc(N(C)C)ccc2O[C@@H]1CN(C)Cc1ccc(C(=O)Nc2ccccc2N)cc1,70*,-0.18,6
C[C@@H]1CN([C@H](C)CO)C(=O)Cc2cc(NC(=O)Nc3ccc(F)cc3)ccc2O[C@H]1CN(C)Cc1ccc(-c2ccccc2)cc1,74*,0.13,-72
COc1c(CC=C(C)C)c2c(c3oc(=O)c(-c4ccc(OC(C)=O)cc4)c(OC(C)=O)c13)C=CC(C)(C)O2,x,-0.42,x
SMILES,T cruzi intra,YB-1 expr inh,INS-1E rescue
C=C(CO)C(=O)O[C@H]1C[C@H]2C(=C)C[C@H](OC(=O)C(=C)CO)[C@H]3C(=C)C(=O)O[C@@H]3[C@H]2C1=C,x,0.45,x
Cc1ccc(S(=O)(=O)Nc2ccc3c(c2)CC(=O)N([C@H](C)CO)C[C@H](C)[C@H](CN(C)Cc2ccc(C(F)(F)F)cc2)O3)cc1,34,-0.35,-6
COc1ccc(S(=O)(=O)N(C)C[C@@H]2OCCCC[C@@H](C)Oc3ccc(NC(=O)Nc4ccc(C(F)(F)F)cc4)cc3C(=O)N([C@H](C)CO)C[C@@H]2C)cc1,65*,-0.012,-11
CCN(CC)C(=S)CSc1nc(-c2ccccc2)cc(-c2ccco2)c1C#N,x,-0.97,x
Cc1ccc(S(=O)(=O)Nc2ccc3c(c2)C(=O)N([C@@H](C)CO)C[C@H](C)[C@@H](CN(C)Cc2ccc(-c4ccccc4)cc2)O3)cc1,78*,0.19,-5
C[C@@H]1CN([C@@H](C)CO)C(=O)c2cccc(NC(=O)NC3CCCCC3)c2O[C@@H]1CN(C)Cc1ccccc1,-20,-0.45,-33
